Data taken from ChEMBL document CHEMBL1146334, “3D-Quantitative structure-activity relationships of synthetic antileishmanial ring-substituted ether phospholipids” (Bioorg Med Chem, 2007).

How the values were obtained:
[1] = system: Leishmania donovani; assay: Antileishmanial activity against Leishmania donovani LEM703 by MTT assay; format: functional, organism-based
[2] = system: Leishmania infantum; assay: Antileishmanial activity against Leishmania infantum LEM235 by MTT assay; format: functional, organism-based
[3] = Toxicity against red blood cells assessed as hemolytic activity; format: cell-based, Erythrocyte; conditions: human
Summary of the method: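 Human red cells from EDTA blood of healthy volunteers were washed thrice in PBS and mixed 1:1 with compound in PBS, 100 to 6.25, for 1 h at 37 °C. After centrifugation at 800g for 10 min, supernatant absorbance was read at 550 nm against 625 nm. % hemolysis = (A − A0)/(Amax − A0) × 100, with PBS as background and water as 100%. HC50 is the concentration giving 50% hemolysis.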

[4] = system: THP-1; assay: Cytotoxicity against human THP1 cells after 72 hrs; format: functional, cell-based; conditions: THP-1, 72 h
Summary of the method: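 THP1 cells at 1 × 10^6 cells/ml were exposed to test concentrations of 50 to 156 for 72 h. About 4 × 10^6 cells were then stained with PI (10 µg/ml) and SYBR-14 (0.1 mg/ml) in HEPES/NaCl/BSA buffer, pH 7.4, for 30 min at 37 °C. Flow cytometry used 488 nm excitation, analysed at least 10,000 cells, excluded autofluorescence and debris, and each experiment was repeated twice.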

Structure (SMILES)	IC50 [1] [µM]	IC50 [2] [µM]	HC50 [3] [µM]	IC50 [4] [µM]
C[N+](C)(C)CCOP(=O)([O-])OCCOC1CCCCC1	> 100	> 100		
C[N+]1(CCOP(=O)([O-])OCCCCC=C2C3CC4CC(C3)CC2C4)CCOCC1	46.9	> 100		
C[N+]1(CCOP(=O)([O-])OCCOC2CCCCC2)CCCCC1	> 100	> 100		
C[N+](C)(C)CCOP(=O)([O-])OCCCCCC1C2CC3CC(C2)CC1C3 (stereo not given)	4.02	> 100	> 100	59.5
C[N+]1(CCOP(=O)([O-])OCCCCCCCCCCC=C2C3CC4CC(C3)CC2C4)CCOCC1	5.09	6.64	> 100	37.4
C[N+](C)(C)C1CCCC1OP(=O)([O-])OCCCCCCCCCCC=C1C2CC3CC(C2)CC1C3 (stereo not given)	3.92	38	> 100	75
C[N+]1(CCOP(=O)([O-])OCCCCC=C2CCCCC2)CCCCC1	> 100	> 100		
CCCCCCCCCCCCCC=C1CCC(OCCOP(=O)([O-])OCC[N+](C)(C)C)CC1 (stereo not given)	3.91	5.25	> 100	20.2
C[N+](C)(C)CCOP(=O)([O-])OCCCCCCCCCCC=C1CCCCC1	2.4	5.2	68.3	31.3
CCCCCCCCCCCCC1CCC(OCCOP(=O)([O-])OCC[N+](C)(C)C)CC1 (stereo not given)	9.49	5.65	75.7	22.2
C[N+]1(CCOP(=O)([O-])OCCCCC=C2C3CC4CC(C3)CC2C4)CCCCC1	> 100	> 100		
C[N+]1(CCOP(=O)([O-])OCCCCCCCCCCC=C2CCCCC2)CCCCC1	8.7	47.6	> 100	
CCCCCCCCCCCCCCCC=C1CCC(OCCOP(=O)([O-])OCC[N+]2(C)CCOCC2)CC1 (stereo not given)	16.2	3.7	> 100	18.9
CCCCCCCCCCCCCC=C1CCC(OCCOP(=O)([O-])OCC[N+]2(C)CCCCC2)CC1 (stereo not given)	29.7	11.4	> 100	65
C[N+](C)(C)CCOP(=O)([O-])OCCCCCCCCCCCC1C2CC3CC(C2)CC1C3 (stereo not given)	2.88	5.97	> 100	169
C[N+](C)(C)C1CCCC1OP(=O)([O-])OCCCCCCCCCCC=C1CCCCC1 (stereo not given)	8.56	> 100	76.3	30.7
CCCCCCCCCCCC=C1CCC(OCCOP(=O)([O-])OCC[N+]2(C)CCCCC2)CC1 (stereo not given)	22	23.1		

Structure (SMILES)	IC50 [1] [µM]	IC50 [2] [µM]	HC50 [3] [µM]	IC50 [4] [µM]
C[N+](C)(C)CCOP(=O)([O-])OCCCCCCCCCCCC1CCCCC1	10.3	8.4	> 100	35.5
C[N+]1(CCOP(=O)([O-])OCCCCCCCCCCC=C2C3CC4CC(C3)CC2C4)CCCCC1	5.41	22.6	> 100	169
C[N+](C)(C)C1CCCCC1OP(=O)([O-])OCCCCCCCCCCC=C1CCCCC1 (stereo not given)	26.3	> 100	59.8	
C[N+](C)(C)CCOP(=O)([O-])OCCCCC=C1C2CC3CC(C2)CC1C3	4.99	> 100	> 100	> 500
CCCCCCCCCCCC=C1CCC(OCCOP(=O)([O-])OCC[N+](C)(C)C)CC1 (stereo not given)	7.08	3.25	40.6	26
C[N+]1(CCOP(=O)([O-])OCCCCC=C2CCCCC2)CCOCC1	> 100	> 100		
C[N+](C)(C)CCOP(=O)([O-])OCCCCC=C1CCCCC1	> 100	> 100		
CCCCCCCCCCCCCC=C1CCC(OCCOP(=O)([O-])OCC[N+]2(C)CCOCC2)CC1 (stereo not given)	38.6	15.5	58.8	20.4
C[N+]1(CCOP(=O)([O-])OCCCCCCCCCCC=C2CCCCC2)CCOCC1	8.25	22.8		
CCCCCCCCCCCCCCCC=C1CCC(OCCOP(=O)([O-])OCC[N+]2(C)CCCCC2)CC1 (stereo not given)	22	6.5	> 100	25.7
CCCCCCCCCCCCCCCCOP(=O)([O-])OCC[N+](C)(C)C [MILTEFOSINE]			38.3	
CCCCCCCCCCCC=C1CCC(OCCOP(=O)([O-])OCC[N+]2(C)CCOCC2)CC1 (stereo not given)	50.7	16.5	> 100	
C[N+](C)(C)C1CCCCC1OP(=O)([O-])OCCCCCCCCCCC=C1C2CC3CC(C2)CC1C3 (stereo not given)	16.6	> 100	66.6	39.7
CCCCCCCCCCCCCCCC=C1CCC(OCCOP(=O)([O-])OCC[N+](C)(C)C)CC1 (stereo not given)	45.1	21.2	> 100	
C[N+](C)(C)CCOP(=O)([O-])OCCCCCCCCCCC=C1C2CC3CC(C2)CC1C3	3.16	6.75	> 100	59.5
C[N+]1(CCOP(=O)([O-])OCCOC2CCCCC2)CCOCC1	> 100	> 100		
